Test results reported in ChEMBL document CHEMBL1146882, “Hepatoprotective activity of Schouwia thebica webb” (2006).

Key:
[1] = test system: Rattus norvegicus; assay: Gamma-glutamyl transferase activity in Sprague-Dawley rat serum at 25 mg/kg, po; assay type: functional, organism-based; parameters: dose 25 mg/kg
In short: (§1)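 Male Sprague–Dawley rats (180-200 g), 5 per group, dosed orally once daily for 5 successive days. Twenty-four hours after the last dose, each rat received a single oral dose of 50% CCl4 in corn oil (2.5 ml/kg). Comparison groups were corn oil alone and CCl4 alone. Two days later, blood was taken from the orbital plexus, and serum was separated by centrifugation at 3000 rpm for 15 min for the assays.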

[2] = test system: Rattus norvegicus; assay: Albumin level in Sprague-Dawley rat serum at 25 mg/kg, po; assay type: functional, organism-based; parameters: dose 25 mg/kg; in short: as §1
[3] = test system: Rattus norvegicus; assay: Triglyceride level in Sprague-Dawley rat serum at 25 mg/kg, po; assay type: functional, organism-based; parameters: dose 25 mg/kg; in short: as §1
[4] = test system: Rattus norvegicus; assay: Glucose level in Sprague-Dawley rat serum at 25 mg/kg, po; assay type: functional, organism-based; parameters: dose 25 mg/kg; in short: as §1
[5] = test system: Rattus norvegicus; assay: Aspartate aminotransferase activity in Sprague-Dawley rat serum at 25 mg/kg, po; assay type: functional, organism-based; parameters: dose 25 mg/kg; in short: as §1
[6] = test system: Rattus norvegicus; assay: Cholesterol level in Sprague-Dawley rat serum at 25 mg/kg, po; assay type: functional, organism-based; parameters: dose 25 mg/kg; in short: as §1
[7] = test system: Rattus norvegicus; assay: Alanine aminotransferase activity in Sprague-Dawley rat serum at 25 mg/kg, po; assay type: functional, organism-based; parameters: dose 25 mg/kg; in short: as §1
[8] = test system: Rattus norvegicus; assay: Total protein level in Sprague-Dawley rat serum at 25 mg/kg, po; assay type: functional, organism-based; parameters: dose 25 mg/kg; in short: as §1
[9] = test system: Rattus norvegicus; assay: Total bilirubin level in Sprague-Dawley rat serum at 25 mg/kg, po; assay type: functional, organism-based; parameters: dose 25 mg/kg; in short: as §1
[10] = test system: Rattus norvegicus; assay: Albumin level in Sprague-Dawley rat serum at 100 mg/kg, po; assay type: functional; in short: as §1
[11] = test system: Rattus norvegicus; assay: Total bilirubin level in Sprague-Dawley rat serum at 100 mg/kg, po; assay type: functional; in short: as §1
[12] = test system: Rattus norvegicus; assay: Glucose level in Sprague-Dawley rat serum at 100 mg/kg, po; assay type: functional; in short: as §1
[13] = test system: Rattus norvegicus; assay: Alanine aminotransferase activity in Sprague-Dawley rat serum at 100 mg/kg, po; assay type: functional; in short: as §1
[14] = test system: Rattus norvegicus; assay: Total protein level in Sprague-Dawley rat serum at 100 mg/kg, po; assay type: functional; in short: as §1
[15] = test system: Rattus norvegicus; assay: Aspartate aminotransferase activity in Sprague-Dawley rat serum at 100 mg/kg, po; assay type: functional; in short: as §1
[16] = test system: Rattus norvegicus; assay: Triglyceride level in Sprague-Dawley rat serum at 100 mg/kg, po; assay type: functional; in short: as §1
[17] = test system: Rattus norvegicus; assay: Cholesterol level in Sprague-Dawley rat serum at 100 mg/kg, po; assay type: functional; in short: as §1
[18] = test system: Rattus norvegicus; assay: Gamma-glutamyl transferase activity in Sprague-Dawley rat serum at 100 mg/kg, po; assay type: functional; in short: as §1

Row | Molecule | Activity [1] [U/L] | Activity [2] [g/dL] | Activity [3] [mg/dL] | Activity [4] [mg/dL] | Activity [5] [U/L] | Activity [6] [mg/dL] | Activity [7] [U/L] | Activity [8] [g/dL] | Activity [9] [mg/dL] | Activity [10] [g/dL] | Activity [11] [mg/dL] | Activity [12] [mg/dL] | Activity [13] [U/L] | Activity [14] [g/dL] | Activity [15] [U/L] | Activity [16] [mg/dL] | Activity [17] [mg/dL] | Activity [18] [U/L]
1 | SILYMARIN | 10.5 | 3.1 | 171 | 141 | 56.6 | 80.9 | 65.2 | 6.1 | 0.38 |  |  |  |  |  |  |  |  | 
2 | COc1cc(-c2cc(=O)c3c(O)cc(O)cc3o2)ccc1O [CHRYSOERIOL] |  |  |  |  |  |  |  |  |  | 3.05 | 0.33 | 165.36 | 69.42 | 5.61 | 62.65 | 176.21 | 88.37 | 12.05
3 | COc1cc(-c2cc(=O)c3c(O)cc(OC4O[C@H](CO)[C@@H](O)[C@@H]4OC4OC[C@@H](O)[C@H](O)[C@H]4O)cc3o2)ccc1O (some centres not stated) |  |  |  |  |  |  |  |  |  | 3.07 | 0.33 | 163.36 | 68.43 | 5.67 | 61.64 | 177.22 | 88.34 | 12.03
